The full list was thinned out, with hits kept by preference.
IDH1 R132H inh = inhibitors of IDH1 R132H reductase, primary screen, biochemical, plate reader, single point | Isocitrate dehydrogenase [NADP] cytoplasmic (Homo sapiens), O75874 | diaphorase/resazurin fluorescence, 60 min | inhibition, % at 10 µM | 0.18% of 70,000 active; in the data active means inhibition above about 34%; inconclusive means no clear call, values can overlap the other calls; inactive means below about 11%;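 further: 0% = DMSO and 100% = no enzyme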
Target sequence (O75874 whole entry R132H): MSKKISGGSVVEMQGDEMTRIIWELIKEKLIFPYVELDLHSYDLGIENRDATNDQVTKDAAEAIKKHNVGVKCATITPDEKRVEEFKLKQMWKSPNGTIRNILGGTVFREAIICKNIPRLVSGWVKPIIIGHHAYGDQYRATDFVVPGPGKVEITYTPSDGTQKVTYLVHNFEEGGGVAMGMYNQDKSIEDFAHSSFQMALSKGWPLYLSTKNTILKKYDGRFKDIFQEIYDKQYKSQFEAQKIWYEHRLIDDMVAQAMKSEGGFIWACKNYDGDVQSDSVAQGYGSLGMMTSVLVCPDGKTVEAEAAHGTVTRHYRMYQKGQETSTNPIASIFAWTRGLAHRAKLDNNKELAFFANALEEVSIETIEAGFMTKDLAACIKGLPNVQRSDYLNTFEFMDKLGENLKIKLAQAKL
GASC1 inh = inhibitors of GASC-1 (KDM4C) histone demethylase, primary screen, biochemical, single concentration HTS; Lysine-specific demethylase 4C (Homo sapiens), Q9H3R0; AID 720574, 2013; 0.15% of 96,000 active; GST-KDM4C 2-372, H3K9me3 peptide, LANCE TR-FRET; inhibition, % at 12.5 µM;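 active means mean replicate inhibition above about 25%, with at least 55% of replicates also reaching it, limit read from the data, passing the limit was not always enough; inconclusive means only one of those two conditions met; inactive means neither condition met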
Target sequence (Q9H3R0 2-372 limits assumed): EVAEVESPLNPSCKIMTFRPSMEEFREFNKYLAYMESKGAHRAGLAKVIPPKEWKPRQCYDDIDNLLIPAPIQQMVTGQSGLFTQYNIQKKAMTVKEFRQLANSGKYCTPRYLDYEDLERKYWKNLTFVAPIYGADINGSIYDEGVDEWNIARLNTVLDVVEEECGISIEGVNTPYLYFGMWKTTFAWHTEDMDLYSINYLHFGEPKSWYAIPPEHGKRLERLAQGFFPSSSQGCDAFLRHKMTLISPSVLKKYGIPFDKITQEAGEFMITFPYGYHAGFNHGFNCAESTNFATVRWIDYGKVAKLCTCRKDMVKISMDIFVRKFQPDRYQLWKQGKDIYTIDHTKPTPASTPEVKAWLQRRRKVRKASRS
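Material: GST-tagged GASC-1 (JMJD2C) catalytic fragment, aa 2-372 / Quantity: enzyme final amount 10 nM / Medium: HEPES buffer, pH 7.5, plus ascorbate / Doses: one test concentration per compound / Incubation: 30 min reaction, 60 min detection, RT / Measured by: LANCE TR-FRET / Read-out: inhibition from TR-FRET ratio decrease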
T cruzi growth-1 = T. cruzi intracellular proliferation inhibitors, primary screen, cell-based, beta-gal Tulahuen parasites, NIH3T3 host, luminescence. T. cruzi beta-gal in NIH3T3, GalScreen luminescence, 90 h. inhibition, % at 8.34 µM. 5.9% of 77,000 active;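 active means mean inhibition above about 93%, with at least 55% of replicates each passing it, limit read from the data, passing the limit was not always enough; inconclusive means only one of those two conditions holds; inactive means neither condition holds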
T cruzi growth-2 = T. cruzi intracellular proliferation inhibitors, confirmation, cell-based, NIH3T3 host, beta-gal parasite, luminescence, cherry-pick; shares compounds with T cruzi growth-1; T. cruzi beta-gal in NIH3T3, GalScreen luminescence, 90 h; inhibition, % at 8.35 µM; 72% of 5,600 active;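 active means mean replicate inhibition above about 95% and at least 55% of replicates individually reaching it, limit read from the data; inconclusive means only one of the two criteria is met; inactive means neither criterion is met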
T cruzi growth-3 = inhibitors of intracellular T. cruzi replication, confirmation, NIH3T3 host cells, beta-gal parasites, cherry-pick, set 2; 21% of 5,600 active; T. cruzi beta-gal in NIH3T3, GalScreen luminescence, 90 h; inhibition, % at 2.09 µM; shares compounds with T cruzi growth-1;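 active means mean inhibition above about 95%, with at least 55% of replicates also reaching it, limit read from the data; inconclusive means meets just one of the two conditions; inactive means meets neither condition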;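 further: plate controls were neutral control median for no effect and positive control median for full effect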
3T3 cytotox = cytotoxicity in mouse NIH/3T3 fibroblasts, confirmation, cytotoxicity control for T. cruzi proliferation inhibitor project, cell-based, cherry-pick, single point. shares compounds with T cruzi growth-1. 14% of 5,600 active. NIH/3T3 viability, CellTiter-Glo ATP luminescence, 90 h. cytotoxicity (signal decrease), % at 8.35 µM;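 active means mean signal decrease across replicates above about 35% based on untreated-well scatter, with enough replicates individually passing, limit read from the data; inconclusive means no rule stated though some were filed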;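 further: 0% = median of neutral control wells and 100% = median of positive control wells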
NIH3T3 tox 2 = NIH/3T3 fibroblast cytotoxicity, confirmation, cytotoxicity control, cell-based, cherry-pick, single point, set 2. 56% of 5,600 active. NIH/3T3 viability, CellTiter-Glo ATP luminescence, 90 h. AID 651744, 2012. shares compounds with T cruzi growth-1. inhibition, % at 24.9 µM;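 active means mean loss of cell viability signal at or above a set limit, and enough replicates individually reaching it; inconclusive means meets only the mean limit or only the replicate share; inactive means meets neither condition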;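 further: 0% = median of neutral control wells and 100% = median of positive control wells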
* = called active by the depositor; ? = inconclusive; . = not tested or not shown.

SMILES | IDH1 R132H inh | GASC1 inh | T cruzi growth-1 | T cruzi growth-2 | T cruzi growth-3 | 3T3 cytotox | NIH3T3 tox 2
COc1cc(S(=O)(=O)n2cnc3cc(C)c(C)cc32)c(OC)cc1Cl | -2 | . | . | . | . | . | .
CN1c2ccc(-c3cccc(F)c3)cc2[C@@H]2[C@@H](CCN2C(=O)Cc2cccnc2)[C@@H]1CO | . | 4 | 73 | . | . | . | .
COc1ccc(-c2ccc([C@H]3[C@H](C#N)N(C(=O)c4cccnc4)[C@H]3CO)cc2)cc1 | . | -1 | 107* | 108* | 34 | -3 | 31*
CCOc1ccc(NC(=O)CSc2nnc(-c3cc(Cl)ccc3O)n2C)cc1 | 0 | . | . | . | . | . | .
C[C@H](CO)N1C[C@H](C)[C@@H](CN(C)S(=O)(=O)c2ccc(F)cc2)Oc2ncc(C#CC3CCCCC3)cc2C1=O | 0 | 2 | 86 | . | . | . | .
CO[C@H]1CN(C)C(=O)c2ccc(NC(=O)NC(C)C)cc2OC[C@H](C)N(C(=O)CC2CC2)C[C@@H]1C | . | 0 | . | . | . | . | .
C[C@@H]1CCCCO[C@H](CN(C)C(=O)Nc2ccc(F)cc2)[C@H](C)CN([C@H](C)CO)C(=O)c2cc(NC(=O)Cc3ccccc3)ccc2O1 | -19 | 1 | 105* | 111* | 53 | -12 | -7
CC(C)C#Cc1ccc([C@H]2[C@@H](CO)N(C(=O)c3ccccn3)[C@H]2C#N)cc1 | . | 1 | 97* | 98* | 80 | 15 | 16
Cc1noc(C)c1NC(=O)N(C)C[C@H]1Oc2cc(C#CCN(C)C)ccc2S(=O)(=O)N([C@H](C)CO)C[C@@H]1C | 0 | 1 | 26 | . | . | . | .
C[C@@H]1CN([C@@H](C)CO)C(=O)c2ccccc2-c2ccccc2CO[C@@H]1CN(C)S(=O)(=O)c1cccs1 | -4 | -3 | 115* | 92 | 7 | 2 | ?
COCCNC(=O)C[C@H]1C[C@@H]2c3cc(N(C)C)ccc3O[C@@H]2[C@H](CO)O1 | -2 | 17 | . | . | . | . | .
O=C(c1cccc(F)c1)N1CC[C@@H]2[C@H](CO)Nc3ccc(C#Cc4cccc(F)c4)cc3[C@@H]21 | . | 7 | 93 | . | . | . | .
CCCN1C[C@@H](C)[C@H](OC)CN(C)C(=O)c2ccc(NC(=O)c3cccc(F)c3)cc2OC[C@H]1C | -1 | 0 | 102* | 104* | 63 | 11 | 37*
Cc1ccc(C)c(C(Nc2ccccn2)c2ccc3ccc(C)nc3c2O)c1 (centres undefined) | 0 | . | . | . | . | . | .
C[C@H]1CN([C@@H](C)CO)C(=O)c2cc(NC(=O)Nc3cccc4ccccc34)ccc2O[C@@H]1CN(C)Cc1ccc(C(F)(F)F)cc1 | . | -1 | 87* | 109* | 44 | 13 | 11
COc1ccc(NC(=O)CN(c2cc(C)ccc2OC)S(C)(=O)=O)cc1Cl | 0 | . | . | . | . | . | .
CC1C=NC(S(=O)(=O)N2CC[C@@H]3[C@@H](CO)N(C)c4ccc(-c5ccc(F)cc5)cc4[C@@H]32)=N1 (some centres undefined) | . | 0 | 64 | . | . | . | .
COC(=O)CCC(=O)Nc1ccc(C(N)=O)cc1 | 0 | . | . | . | . | . | .
Cc1cc(C)nc(NC(=O)NC(=O)COc2ccc(Cl)cc2Cl)n1 | 0 | . | . | . | . | . | .
O=[N+]([O-])c1ccccc1NCCNS(=O)(=O)c1ccc(Cl)c(Cl)c1 | -1 | . | . | . | . | . | .
C[C@H]1CCCCO[C@@H](CN(C)S(=O)(=O)c2ccc(Cl)cc2)[C@@H](C)CN([C@@H](C)CO)C(=O)c2cc(NS(=O)(=O)c3ccc(Cl)cc3)ccc2O1 | 3 | 0 | 95 | . | . | . | .
O=S(=O)(c1ccc(F)cc1)N1CCCCN2[C@H](CO)[C@@H](c3ccc(-c4ccccc4)cc3)[C@@H]2C1 | . | -1 | 64 | . | . | . | .
Cc1ccc(S(=O)(=O)N(C)C[C@@H]2Oc3cc(C4=CCCC4)ccc3S(=O)(=O)N([C@H](C)CO)C[C@H]2C)cc1 | 0 | 0 | . | . | . | . | .
C[C@@H]1CN([C@@H](C)CO)S(=O)(=O)c2ccc(-c3ccccc3F)cc2O[C@H]1CN(C)Cc1ccncc1 | 1 | 1 | 116* | 88 | 97* | 65* | 101*
C[C@@H]1CN([C@@H](C)CO)C(=O)c2cc(NC(=O)Cc3cn(C)c4ccccc34)ccc2O[C@@H]1CN(C)Cc1ccncc1 | -2 | -1 | 30 | . | . | . | .
SMILES | IDH1 R132H inh | GASC1 inh | T cruzi growth-1 | T cruzi growth-2 | T cruzi growth-3 | 3T3 cytotox | NIH3T3 tox 2
CS(=O)(=O)N(CC(=O)Nc1ccccc1Br)c1cc(Cl)c(Cl)cc1Cl | 0 | . | . | . | . | . | .
CSc1nnc(Cc2ccccc2)c(=O)[nH]1 | -1 | . | . | . | . | . | .
O=C(C[C@H]1CC[C@H]2[C@@H](COC[C@H](O)CN2Cc2cccc(C(F)(F)F)c2)O1)NCc1ccc(Cl)cc1 | . | -1 | 128* | 107* | 54 | 25 | ?
CC(C)C#Cc1ccc2c(c1)O[C@H](CN(C)Cc1cccnc1)[C@@H](C)CN([C@H](C)CO)S2(=O)=O | 2 | 10 | 107* | 108* | 104* | -21 | 102*
O=C([C@@H]1[C@@H](CO)[C@@H]2Cn3c(cccc3=O)[C@H]1N2Cc1ccccc1)N1CCCCC1 | . | 1 | 1 | . | . | . | .
CC(C)CC#Cc1ccc2c(c1)O[C@@H](CN(C)C(=O)Cc1ccccc1)[C@H](C)CN([C@@H](C)CO)S2(=O)=O | 0 | -3 | 129* | 97* | 103* | 13 | 104*
COc1ccc(C(=O)On2c(-c3ccccc3)cc3ccccc32)cc1 | 0 | . | . | . | . | . | .
O=C(C[C@@H]1C[C@H]2c3cc(NC(=O)Nc4ccccc4F)ccc3O[C@H]2[C@H](CO)O1)NCc1ccccn1 | -1 | -2 | . | . | . | . | .
C[C@@H]1CN([C@@H](C)CO)C(=O)c2cc(NS(=O)(=O)c3ccc(Cl)cc3)ccc2O[C@@H](C)CCCCO[C@H]1CN(C)CC1CC1 | . | -2 | 106* | 107* | 82 | 16 | 15
C[C@H]1CN([C@@H](C)CO)C(=O)c2cc(C3=CCCC3)cnc2O[C@@H]1CN(C)C(=O)Nc1ccc(F)cc1 | . | 1 | . | . | . | . | .
COc1ccc(C)cc1N(CC(=O)Nc1c(C)n(C)n(-c2ccccc2)c1=O)S(C)(=O)=O | 1 | . | . | . | . | . | .
C[C@H]1CCCCO[C@@H](CN(C)C(=O)Nc2ccccc2)[C@@H](C)CN([C@@H](C)CO)C(=O)c2cc(NC(=O)Cc3ccccc3)ccc2O1 | 3 | 0 | 27 | . | . | . | .
CC(C)(O)CCc1cc2c(cc1O)O[C@H]1c3ccc(O)cc3OC[C@@H]21 | 0 | . | . | . | . | . | .
CCS(=O)(=O)N1CCCCN2[C@H](CO)[C@H](c3ccc(-c4cccc(C#N)c4)cc3)[C@H]2C1 | . | -2 | 128* | 97* | 53 | 53* | 46*
